NALP3 yeast inh = blocks the NALP3 inflammasome reconstituted in yeast. Yeast reconstituted NLRP3/ASC/caspase-1, beta-gal luminescence, 24 h. 330,000 compounds, 0.39% hits. AID 2825. inhibition, % at 10 µM;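 active means inhibition of 50% or more; inactive means inhibition below 50%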;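 further: plate controls were induced DMSO wells for no effect and uninduced yeast grown without galactose for full effect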
NALP1 yeast inh = inhibitors of NALP1 inflammasome in yeast; S. cerevisiae NALP1/ASC/caspase-1 growth, X-gal OD620, 72 h; inhibition, % at 10 µM; 280,000 compounds, 0.61% hits; in the data active means inhibition mostly above about 24%, no sharp cut-off; inactive means mostly below about 32%
ALR H2O2 inh = human ALR oxidase inhibition via reduced H2O2; AID 485317; inhibition, % (test concentration not listed); purified ALR, DTT oxidation, H2O2 HRP-luminol luminescence; 290,000 compounds, 3.8% hits; P55789;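 active means mean replicate inhibition above about 79%, with every replicate also reaching it, limit read from the data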
Target sequence (P55789 whole entry, looked up): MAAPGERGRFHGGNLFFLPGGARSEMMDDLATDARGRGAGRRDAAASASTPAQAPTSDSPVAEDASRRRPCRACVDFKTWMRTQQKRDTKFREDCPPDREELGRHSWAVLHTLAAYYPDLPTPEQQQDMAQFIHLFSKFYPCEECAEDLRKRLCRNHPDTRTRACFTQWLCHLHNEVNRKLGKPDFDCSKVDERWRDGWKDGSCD
Arr AP2 block = blocks beta-arrestin peptide binding to AP2 adaptin; inhibition, % at 10 µM; 340,000 compounds, 0.31% hits; AID 504490; FITC-arrestin peptide / GST-AP2 beads, flow cytometry; AP2 beta2 appendage carries R879A mutation;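 active means inhibition above a set limit, near 3 SD of compounds lacking own fluorescence, cut at about 54% in these data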;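 further: plate controls were DMSO wells for no effect and 5 µM unlabelled arrestin peptide for full effect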
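System: GST-AP2 R879A bound to glutathione beads, E. coli-expressed. Also added: 50 nM FITC-arrestin peptide. Schedule: compound with beads 12 min RT, then probe 1 h RT. Signal: bead flow cytometry, FITC channel. Read-out basis: percent response.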
DSG3 Ab inh = blocks pemphigus antibody binding to human desmoglein-3; P32926; DSG3-coupled beads, scFv-anti-DSG3-GFP binding, flow cytometry; active compounds read low; binding (percent of control), % at 10 µM; 310,000 compounds, 0.48% hits; AID 588358;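 active means binding more than 3 SD below its plate's average and above zero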;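 further: hits lower antibody fragment binding to DSG3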
PolyA inhibitor = yeast polyadenylation inhibition. S. cerevisiae SKY197-pL101 polyadenylation reporter, beta-gal luminescence; efflux-impaired pdr1/pdr3 knockout yeast; score 100 = 6 SD above DMSO. activity score, % at 12 µM. 300,000 compounds, 0.02% hits;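 active means lowest replicate activity score at least 50, where 100 means six control SD above control mean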;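 further: yeast exposed to compound for 9 h at 30 °C; higher score means more reporter readthrough which indicates perturbed polyadenylation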
Arr-AP2 CP1 = blocks beta-arrestin peptide binding to human AP2. GST-AP2 beads, FITC arrestin peptide binding, flow cytometry; GST-fused beta2-adaptin appendage, R879A mutant. shares compounds with Arr AP2 block. AID 504908. inhibition, % at 10 µM. 1,300 compounds, 2% hits;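 active means inhibition above a set limit, roughly 3 SD of non-fluorescent compound noise, cut at about 38% in these data; inactive means inhibition at or below that limit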;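 further: loss of bead fluorescence from 50 nM FITC arrestin peptide bound to appendage; 0% = negative control wells and 100% = excess unlabelled arrestin peptide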
GST-FITC bead = GST-GSH bead binding interference, counter-screen; shares compounds with Arr AP2 block; inhibition, % at 10 µM; GST-fluorescein binding to GSH beads, fluorescence; 1,300 compounds, 2% hits; AID 588338;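 active means inhibition above 50%, about 3 SD of the inhibition seen with non-fluorescent compounds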;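 further: fluorescein maleimide labelled GST captured on 4 micron glutathione beads; higher means more loss of bead fluorescence from quenching or blocked binding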
The depositor's hits bear a star; / = not tested or not shown. Rows were chosen to be rich in hits. Some 4.6% of all compounds tested hit in one or more screens of this group.

SMILES	NALP3 yeast inh	NALP1 yeast inh	ALR H2O2 inh	Arr AP2 block	DSG3 Ab inh	PolyA inhibitor	Arr-AP2 CP1	GST-FITC bead
COc1ccc2nc(Cl)c(/C=N/Nc3ccccn3)cc2c1	10.6	-4.8	-20.6	59.0*	/	-20.2	-9.2	-13.2
Cc1cc(/C=C2/NC(=O)N(Cc3ccccc3F)C2=O)c(C)n1-c1ccccn1	-18.7	10.4	-7.6	87.7*	91.0	-1.7	-7.5	72.2*
CCc1ccc(OCC(=O)NNCC(=O)Nc2ccc(OC)cc2)cc1	23.5	/	/	58.5*	100.9	/	-4.2	-8.1
Cc1ccc(N(CCC#N)C(=O)COC(=O)c2ccccn2)cc1	9.8	0.2	-15.9	69.0*	103.6	-13.9	-5.6	-0.6
CCOc1cc(N2CCOCC2)c(OCC)cc1NC(=O)COC(=O)/C=C/c1ccc(OC(F)F)cc1	9.6	/	/	-12.7	97.4	-0.6	/	/
COc1ccc(CNC(=O)c2cc(=O)c3cc(C)cc(C)c3o2)cc1	5.8	22.8	0.6	8.3	87.4	2.8	/	/
CCCOc1ccc(C(=O)CCNc2cccc(Cl)c2)cc1	2.7	-1.6	-2.1	57.2*	98.4	12.8	5.3	-0.8
CCOC(=O)Cc1csc(NC(=O)c2cccc(OC)c2)n1	44.4	17.0	-2.8	10.2	96.1	9.0	/	/
O=C(NCC1(N2CCOCC2)CCCCC1)c1cccc(S(=O)(=O)Nc2ccc(F)cc2)c1	6.4	/	/	-8.4	100.8	/	-1.6	-0.6
CC(C)CNC(=O)c1cc(S(=O)(=O)N2CCOCC2)ccc1N1CCCC1	11.5	-5.9	4.1	55.2*	96.6	-21.7	8.9	-5.7
COc1ccc(C2(NC(C)=O)CCN(C(=O)c3ccco3)CC2)cc1	-0.3	-0.4	-1.1	25.3	100.3	3.7	/	/
CCOc1ccc(NC(=O)CN(C)C(=O)c2cc([N+](=O)[O-])ccc2Sc2ccccc2)cc1OCC	/	/	/	-2.0	93.0	/	/	/
Cn1c(N)c(C(=O)COC(=O)CCC2CCCC2)c(=O)n(C)c1=O	10.1	-5.2	28.1	0.9	/	-17.9	/	/
CC(=O)N(CN1C(=O)c2ccccc2C1=O)c1cccc(C)c1	0.8	-4.2	-1.3	15.0	97.3	-28.3	/	/
COCCN(C(=O)CCCC(=O)Nc1ccccn1)C(C(=O)NC1CCCCC1)c1ccc(C)cc1 (stereo unspecified)	-5.5	23.6	/	100.5*	113.0	-3.4	-12.6	-4.0
COc1ccccc1NS(=O)(=O)c1cccc(C(=O)NCC2(N3CCCCC3)CCCCC2)c1	/	/	/	-7.1	103.7	/	7.6	-9.4
CCSc1nc(N2CCOCC2)c2c(c1C#N)CC(C)(C)N(C)C2	11.5	4.1	/	54.4*	111.1	1.6	-14.6	-5.5
Cc1cc(C)c[n+](-c2nc([O-])sc2C=O)c1	15.6	4.0	-3.8	-1.2	/	6.6	/	/
O=C(Nc1nc(-c2ccccn2)cs1)c1ncc(Cl)c(Cl)c1Cl	4.5	-3.1	11.9	8.7	100.5	-13.3	/	/
CCCCc1ccc(NC(=O)CC(C)=O)cc1	32.3	31.4	20.8	-3.5	99.9	9.6	-8.7	1.3
Cc1cc(C)n2c(SCC(=O)NC3CCCCC3)nnc2n1	12.4	7.5	42.8	-3.4	100.2	9.1	/	/
CC(=O)N(C)c1ccc(NC(=O)c2ccc([N+](=O)[O-])cc2Cl)cc1	8.1	30.2	-42.4	69.2*	97.1	11.2	2.5	-3.8
CC(=O)Nc1ccc(SCCN2CC[C@@H](O)CCC2=O)cc1	19.6	/	15.4	-1.7	104.2	/	/	/
CS(=O)(=O)N1CCN(C(=O)c2cc(-c3cccnc3)nc3ccc(Br)cc23)CC1	12.9	-5.0	-9.1	64.4*	98.9	-1.4	-15.3	-6.4
